According to ChEMBL document CHEMBL5252639, “Exploration of cytotoxic potential and tubulin polymerization inhibition activity of cis-stilbene-1,2,3-triazole congeners” (RSC Med Chem, 2023):

Experiments:
HCT-116 [1] = experiment: Induction of cell cycle arrest in human HCT-116 cells assessed as accumulation of cells at S phase at 1.62 uM measured after 24 hrs by PI staining based flow cytometry analysis relative to control (reference value: 5.55%)
HCT-116 [2] = experiment: Induction of cell cycle arrest in human HCT-116 cells assessed as accumulation of cells at G2/M phase at 6.50 uM measured after 48 hrs by PI staining based flow cytometry analysis relative to control (reference value: 15.61%); assay type: functional; conditions: dose 6.5 µM
HCT-116 [3] = experiment: Induction of cell cycle arrest in human HCT-116 cells assessed as accumulation of cells at G0/G1 phase at 3.25 uM measured after 24 hrs by PI staining based flow cytometry analysis relative to control (reference value: 70.34%)
HCT-116 [4] = experiment: Induction of apoptosis in human HCT-116 cells assessed as horseshoe shaped nuclei measured for 24 hrs by DAPI staining based microscopic analysis; assay type: functional, cell-based; conditions: dose 1.62-6.5 µM
How it was run: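 Then PBS wash, 4% paraformaldehyde fixation 30 min, 0.1% Triton X permeabilisation 15 min, 1 µM DAPI 15 min, PBS wash. Imaged by fluorescence microscopy (ex 350/em 460 nm), 20X.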

HCT-116 [5] = experiment: Induction of apoptosis in human HCT-116 cells assessed as cell fragmentation measured for 24 hrs by DAPI staining based microscopic analysis; assay type: functional; conditions: dose 1.62-6.5 µM
How it was run: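 Cells were seeded at 1×10^6 cells/well in 24-well plates and cultured 24 h. […] After PBS washing they were fixed in 4% paraformaldehyde for 30 min, permeabilized with 0.1% Triton X for 15 min, and stained with 1 µM DAPI for 15 min. Imaging used fluorescence microscopy (ex 350/em 460 nm) at 20X.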

Tubulin (Homo sapiens) = Tubulin (Homo sapiens) (UniProt P68371+Q9H4B7+P0DPH7+P68366+Q13509+Q71U36+P04350+Q3ZCM7+P07437+P68363+Q9BQE3+Q6PEY2+Q13885+Q9BVA1+Q9BUF5); experiment: Inhibition of tubulin polymerization in human HCT-116 cells at 1.62 uM measured after 1 hr relative to control; assay type: cell-based
HCT-116 [6] = experiment: Induction of apoptosis in human HCT-116 cells assessed as late apoptotic cells at 3.25 uM measured after 24 hrs by Annexin V-FITC/propidium iodide staining based flow cytometry (reference value: 0.00%); assay type: functional
HCT-116 [7] = experiment: Induction of cell cycle arrest in human HCT-116 cells assessed as accumulation of cells at G0/G1 phase at 1.62 uM measured after 24 hrs by PI staining based flow cytometry analysis relative to control (reference value: 70.34%)
HCT-116 [8] = experiment: Induction of cell cycle arrest in human HCT-116 cells assessed as accumulation of cells at S phase at 3.25 uM measured after 24 hrs by PI staining based flow cytometry analysis relative to control (reference value: 5.55%)

COc1ccc(/C=C(/C(=O)OCc2cn(Cc3cc(F)ccc3F)nn2)c2ccc(OC)c(OC)c2)cc1OC
Activity (HCT-116 [1]): 7.32% | Activity (HCT-116 [2]): 46.89% | Activity (HCT-116 [3]): 50.62% | Activity (HCT-116 [4]): Dose-Dependent Effect | Activity (HCT-116 [5]): Dose-Dependent Effect | inhibition (Tubulin (Homo sapiens)): 33.4% | Activity (HCT-116 [6]): 25.22% | Activity (HCT-116 [7]): 70.12% | Activity (HCT-116 [8]): 9.51%
